In the library only some 2.7% were active in any assay of this set; here they are far more common.
Hck Nef HTS – blocks Nef-activated human Hck kinase. Recombinant Hck-YEEI plus Nef, Z-Lyte FRET kinase assay. inhibition, % at 20 µM. 220,000 compounds, 0.68% hits;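 active means Hck-Nef kinase inhibition above about 50%, limit read from the data; inactive means inhibition below that limit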;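 further: 0% = DMSO with Hck plus Nef and 100% = Hck alone without Nef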
Target sequence (P08631 whole entry, looked up): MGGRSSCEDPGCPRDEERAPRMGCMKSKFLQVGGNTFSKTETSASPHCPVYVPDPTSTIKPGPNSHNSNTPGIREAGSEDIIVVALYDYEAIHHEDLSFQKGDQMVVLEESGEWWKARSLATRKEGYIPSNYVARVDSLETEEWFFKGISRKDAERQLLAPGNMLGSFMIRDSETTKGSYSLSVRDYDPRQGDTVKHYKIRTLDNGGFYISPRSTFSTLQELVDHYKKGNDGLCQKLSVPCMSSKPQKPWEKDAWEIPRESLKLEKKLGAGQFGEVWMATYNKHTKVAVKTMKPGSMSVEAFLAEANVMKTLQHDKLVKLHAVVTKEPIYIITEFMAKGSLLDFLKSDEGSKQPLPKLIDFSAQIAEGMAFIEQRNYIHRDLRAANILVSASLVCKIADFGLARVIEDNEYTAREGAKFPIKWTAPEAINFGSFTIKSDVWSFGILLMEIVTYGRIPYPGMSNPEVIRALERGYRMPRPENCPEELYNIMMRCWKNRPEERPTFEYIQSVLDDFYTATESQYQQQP
14-3-3 Bad PPI – disrupts binding of bovine 14-3-3 zeta to phospho-Bad peptide; inhibition, % at 21.7 µM; TR-FRET 14-3-3zeta/Dy647-pBad peptide displacement, 1 h; 220,000 compounds, 0.71% hits;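 active means inhibition above about 70%, limit read from the data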;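 further: 0% = full 14-3-3 plus peptide FRET controls and 100% = background without 14-3-3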
MDM2 E3 inh – inhibitors of human Mdm2 E3 ubiquitin ligase; Q00987; cell-based MDM2 ubiquitination luciferase reporter, 2 h; 0 = plate control, 100 = twice control, blank-subtracted; signal enhancement, % at 5 µM; 210,000 compounds, 0.11% hits; AID 1230;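 active means signal enhancement of 30% or more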;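 further: luminescence tracks abundance of the self-degrading MDM2-luciferase fusion protein; higher signal means inhibition of MDM2 E3 ligase activity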
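Timing – 2 h compound exposure at 37 °C · Assay system – mammalian cells stably expressing self-ubiquitinating, self-degrading MDM2 E3–luciferase fusion · Amount – 2000 cells seeded into each well · Measure – % luminescence enhancement versus blank-corrected plate control mean · Measured by – SteadyLite luminescence, 15 min reagent step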
TbHK1 inh – blocks Trypanosoma brucei hexokinase 1 activity; recombinant TbHK1, G6PDH-coupled NADH A340; inhibition, % at 10 µM; AID 1430; 220,000 compounds, 0.11% hits;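 active means inhibition of 50% or more in the single-dose primary screen; inactive means inhibition below 50%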
Wee1 stabilizer – inhibitors of human Wee1 degradation | P30291 | AID 1321 | HeLa Luc-Wee1K328M stability, luciferase luminescence; 100% = proteasome inhibitor MG132 effect | 220,000 compounds, 1.2% hits | reporter increase, % at 5 µM;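 active means activation above the mean of all tested compounds plus 3 SD, set per screening run, cut at about 8.8% in these data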;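 further: cells exposed to compound for 20 h before luminescence read; 0% = DMSO alone and 100% = MG132 at 30 µM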
Hck Nef conf – Hck-Nef kinase inhibition, confirmation; 1,300 compounds, 28% hits; shares compounds with Hck Nef HTS; calls only at 10 µM; Recombinant Hck-YEEI:Nef, Z-Lyte FRET kinase assay;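 active means average inhibition of at least 50%, with Z-scores no higher than 3 in both the phospho-tyrosine peptide and fluorescence counterscreens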
* hit, by the source's call; [ ] = another dose, or the depositor's remark.

What do the screens show for `O=C(CN1CCN(Cc2ccccc2)CC1)N/N=C/C=C/c1ccco1`?
Hck Nef HTS: 1.0; 14-3-3 Bad PPI: -5.2; MDM2 E3 inh: -6.7; TbHK1 inh: -70.7; Wee1 stabilizer: -0.3

What do the screens show for `Cc1ccsc1/C=N/N1CCN(Cc2ccccc2)CC1`?
Hck Nef HTS: 14.5; 14-3-3 Bad PPI: -6.3; MDM2 E3 inh: -3.1; TbHK1 inh: -3.5; Wee1 stabilizer: -4.3

Results for O=C(O)CCNC(=O)CCCn1nnc2ccccc2c1=O ?
Hck Nef HTS: -2.2; 14-3-3 Bad PPI: 1.5; MDM2 E3 inh: -7.2; TbHK1 inh: -9.1; Wee1 stabilizer: 9.5*

What do the screens show for `O=C(Nc1cccnc1)OC1CCCC1`?
Hck Nef HTS: 17.2; 14-3-3 Bad PPI: -3.5; MDM2 E3 inh: -10.9; TbHK1 inh: 0.0; Wee1 stabilizer: 0.3

How did Cc1ccc(-c2[nH][nH]c(=O)c(=O)c2N=Nc2ccccc2)cc1 do in these assays?
Hck Nef HTS: 26.6; 14-3-3 Bad PPI: -3.6; MDM2 E3 inh: 1.1; TbHK1 inh: -18.0; Wee1 stabilizer: -1.3

Results for O=S(=O)([O-])CCC[n+]1c(SCCCS(=O)(=O)O)sc2ccc(Cl)cc21 ?
Hck Nef HTS: 5.9; 14-3-3 Bad PPI: 92.5*[fluorescence artefact?]; MDM2 E3 inh: 3.8; TbHK1 inh: 26.0; Wee1 stabilizer: -0.2

Results for CCOC(=O)C(=CNc1cc(Cl)c(-c2ccco2)c(Cl)c1)C(=O)OCC ?
Hck Nef HTS: 2.9; 14-3-3 Bad PPI: 7.0; MDM2 E3 inh: -14.1; TbHK1 inh: -34.1; Wee1 stabilizer: -0.5

What do the screens show for `COc1ccc(C(=O)NCC(=O)OCc2ccc(F)cc2)cc1`?
Hck Nef HTS: 5.6; 14-3-3 Bad PPI: -2.2; MDM2 E3 inh: -9.4; TbHK1 inh: 5.2; Wee1 stabilizer: -0.4

Results for O=C(CCN1C(=O)c2ccccc2C1=O)N1CCC(c2ccccc2)C1 (stereo not given) ?
Hck Nef HTS: -1.0; 14-3-3 Bad PPI: -6.1; MDM2 E3 inh: -9.3; TbHK1 inh: 2.0; Wee1 stabilizer: 1.8

What do the screens show for `COc1cc(NC(=O)CSCC(=O)Nc2cc(OC)cc(OC)c2)cc(OC)c1`?
Hck Nef HTS: 9.7; 14-3-3 Bad PPI: 1.6; TbHK1 inh: -0.8; Wee1 stabilizer: -1.2

How did OCC(O)CN1CCCC1 (stereo not given) do in these assays?
Hck Nef HTS: 5.0; 14-3-3 Bad PPI: 0.7; MDM2 E3 inh: -2.5; TbHK1 inh: 0.6; Wee1 stabilizer: -0.3

Results for O=C(O)c1ccc2c(c1)C(=O)/C(=C\c1ccco1)C2=O ?
Hck Nef HTS: 61.4*; 14-3-3 Bad PPI: -1.6; MDM2 E3 inh: -11.8; TbHK1 inh: -0.7; Wee1 stabilizer: -1.6; Hck Nef conf: active

Results for CCN1CCN(Cc2ccc(NC(=O)c3ccc(C)c(NC(=O)c4nccn4C)c3)cc2C(F)(F)F)CC1 ?
Hck Nef HTS: 16.5; 14-3-3 Bad PPI: -2.7; MDM2 E3 inh: 13.8; TbHK1 inh: 1.8

How did NC(=O)c1cc2ccc(O)cc2oc1=NCc1ccccc1 do in these assays?
Hck Nef HTS: 103.6*; 14-3-3 Bad PPI: 2.8; MDM2 E3 inh: -19.3; TbHK1 inh: 3.3; Wee1 stabilizer: -0.1

What do the screens show for `CCN(CC)CCOC(=O)c1ccc(NC(=O)C(C)NC(=O)C23CC4CC(CC(C4)C2)C3)cc1` (stereo not given)?
Hck Nef HTS: -0.7; 14-3-3 Bad PPI: -13.8; MDM2 E3 inh: -13.1; TbHK1 inh: 14.4; Wee1 stabilizer: 1.1

How did Cc1nnc(SCC(=O)Nc2ccc(-c3nc4ccccc4s3)cc2)s1 do in these assays?
Hck Nef HTS: 6.4; 14-3-3 Bad PPI: 16.1; MDM2 E3 inh: -55.5; TbHK1 inh: -2.3; Wee1 stabilizer: 1.9

What do the screens show for `CN1CCN(C(=O)c2ccccc2NC(=O)C(C)(C)C)CC1`?
Hck Nef HTS: -6.0; 14-3-3 Bad PPI: 0.8; MDM2 E3 inh: -3.0; TbHK1 inh: -0.9; Wee1 stabilizer: -1.6

What do the screens show for `CCOC(=O)C1(CC2CCCCO2)CCN(C(=O)Nc2ccccc2CC)CC1` (stereo not given)?
Hck Nef HTS: -18.3; 14-3-3 Bad PPI: -6.3; MDM2 E3 inh: -14.3; TbHK1 inh: 9.9; Wee1 stabilizer: -1.8

What do the screens show for `O=c1[nH]c2ccccc2c2nc(-c3cccc(S(=O)(=O)N4CCCC4)c3)nn12`?
Hck Nef HTS: 22.8; 14-3-3 Bad PPI: 2.0; TbHK1 inh: -9.1; Wee1 stabilizer: -0.3

What do the screens show for `Cc1nc2ccccc2nc(=O)c1NNc1ccccc1`?
Hck Nef HTS: 101.0*; 14-3-3 Bad PPI: -7.6; TbHK1 inh: -21.0; Wee1 stabilizer: 3.1; Hck Nef conf: active

Results for Cc1ccc(C(=O)Nc2cccc(C(F)(F)F)c2)cc1NC(=O)c1ccno1 ?
Hck Nef HTS: 74.9*; 14-3-3 Bad PPI: -2.4; MDM2 E3 inh: 24.7; TbHK1 inh: -5.3; Hck Nef conf: active

How did COc1ccc(C2=Nc3cccc4cccc(c34)N2)cc1 do in these assays?
Hck Nef HTS: 0.3; 14-3-3 Bad PPI: -12.8; MDM2 E3 inh: -5.9; TbHK1 inh: -14.0; Wee1 stabilizer: -0.3

Results for COc1ccc(-n2nc(C(=O)Nc3ccc(OC)c(OC)c3)c3c4ccccc4n(C)c3c2=O)cc1 ?
Hck Nef HTS: 89.4*; 14-3-3 Bad PPI: 18.7; MDM2 E3 inh: -20.0; TbHK1 inh: -24.6; Wee1 stabilizer: -0.7; Hck Nef conf: active

Results for CCOC(=O)C1=NOC(C(=O)NN(C)c2ncc(C(F)(F)F)cc2Cl)C1 (stereo not given) ?
Hck Nef HTS: 60.4*; 14-3-3 Bad PPI: -16.6; MDM2 E3 inh: 3.9; TbHK1 inh: -4.8; Wee1 stabilizer: 0.0; Hck Nef conf: inactive

How did CC(/C=N/n1c(COc2ccccc2)n[nH]c1=S)=C\c1ccco1 do in these assays?
Hck Nef HTS: 50.0*; 14-3-3 Bad PPI: -5.5; MDM2 E3 inh: -6.8; TbHK1 inh: 2.7; Wee1 stabilizer: -0.5; Hck Nef conf: inactive

What do the screens show for `Cc1cccc(CC(=O)Nc2cc(=O)n(C)c(=O)n2C)c1`?
Hck Nef HTS: 0.9; 14-3-3 Bad PPI: 5.2; MDM2 E3 inh: -33.6; TbHK1 inh: -5.2; Wee1 stabilizer: 2.9

How did O=C(O)c1ccc(Nc2ncc([N+](=O)[O-])cc2[N+](=O)[O-])cc1 do in these assays?
Hck Nef HTS: 18.2; 14-3-3 Bad PPI: 6.8; MDM2 E3 inh: 2.7; TbHK1 inh: -27.0; Wee1 stabilizer: -0.1

What do the screens show for `C=CCOc1ccc(/C=C2\SC(=S)N(C(C(=O)O)c3ccccc3)C2=O)cc1` (stereo not given)?
Hck Nef HTS: 50.5*; 14-3-3 Bad PPI: 25.8; MDM2 E3 inh: -8.3; TbHK1 inh: 13.2; Wee1 stabilizer: -2.4; Hck Nef conf: active

Results for Cc1c2c(=O)n(-c3nc4ccccc4s3)nc-2cc(O)n1Cc1ccccc1 ?
Hck Nef HTS: 84.2*; 14-3-3 Bad PPI: -8.3; MDM2 E3 inh: -48.0; TbHK1 inh: -7.8; Wee1 stabilizer: 6.0; Hck Nef conf: inactive

Screening results: PubChem, several laboratories
